Screening results (PubChem)
The list is not random: actives were taken first. Their share in the collection is about 1.5%.
APJ antag = blocks the human apelin receptor APJ; P35414; CHO-K1 APJ beta-arrestin complementation, luminescence; inhibition, % at 20 µM; hit rate 0.32% among 330,000; AID 2521;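 active = inhibition above about 40% at 20 µM, limit read from the data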;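 note: cells challenged with 10 nM apelin-13 agonist together with compound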
CCR6 antag = CCR6 (human) receptor antagonism | P51684 | CHO-K1 CCR6 PathHunter beta-arrestin, luminescence, CCL20-stimulated | inhibition, % at 20 µM | hit rate 0.49% among 340,000 | AID 493098;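 active = compounds whose inhibition of the agonist-driven luminescence signal at 20 µM reaches about 50%, limit read from the data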;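 note: cells stimulated with CCL20 at 14 nM final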
Target sequence (P51684 whole entry, looked up): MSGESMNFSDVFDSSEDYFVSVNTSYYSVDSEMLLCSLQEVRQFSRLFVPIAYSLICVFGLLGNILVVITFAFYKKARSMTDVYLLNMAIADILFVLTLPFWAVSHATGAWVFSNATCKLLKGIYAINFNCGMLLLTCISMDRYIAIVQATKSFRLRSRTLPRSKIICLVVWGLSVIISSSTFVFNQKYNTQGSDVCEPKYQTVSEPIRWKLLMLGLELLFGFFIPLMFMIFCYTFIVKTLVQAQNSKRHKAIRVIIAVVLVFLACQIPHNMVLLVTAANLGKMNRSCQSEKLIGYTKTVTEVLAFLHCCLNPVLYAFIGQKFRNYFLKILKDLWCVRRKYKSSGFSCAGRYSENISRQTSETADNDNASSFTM
CXCR6 inh = inhibitors of human CXCR6 receptor. O00574. CHO-K1 PathHunter CXCR6 beta-arrestin, luminescence. inhibition, % at 20 µM. AID 602244. hit rate 0.36% among 360,000; in the data active = inhibition above about 34%, passing the limit was not always enough;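 note: antagonist mode with CXCL16 agonist at 10 nM final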
APJ agonist = APJ receptor agonism. P35414. CHO-K1 APJ PathHunter beta-arrestin, luminescence; 0% DMSO wells, 100% apelin. activation, % at 20 µM. hit rate 0.11% among 330,000. AID 2520;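 active = activation more than six SD over the plate average, tested at 20 µM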
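Assay system: CHO-K1 APJ beta-arrestin complementation cell line / Compound: single test compound dose, 20 µM final, 1% DMSO / Times: overnight seeding, 90 min compound at 25 °C, 1 h detection / Technique: beta-gal luminescence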
EBI2 antag = EBI2 (human) antagonism | P32249 | EBI2 beta-arrestin recruitment, luminescence, 7a,25-OHC stimulated | inhibition, % at 5 µM | hit rate 0.81% among 360,000 | AID 651636; in the data active = inhibition above about 38%;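 note: enzyme fragment complementation signal reports receptor beta-arrestin coupling in cells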
EBI2 antag conf = EBI2 (human) antagonism, single concentration confirmation | shares compounds with EBI2 antag | EBI2 beta-arrestin luminescence, 7a,25-OHC antagonism | inhibition, % at 5 µM | hit rate 29% among 2,400 | AID 651997;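 active = inhibition of at least 50%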
EBI2 ag = counter-screen for EBI2 antagonists: EBI2 agonist activity; activation, % at 5 µM; 2,400 tested, under 10 active; shares compounds with EBI2 antag; AID 652000; EBI2-expressing cells, agonist mode, luminescence, 60 min; 0% vehicle, 100% 7α,25-dihydroxycholesterol control;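 active = activation of at least 50%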
bGal cs = counter-screen for EBI2 antagonists: E. coli beta-galactosidase inhibition; shares compounds with EBI2 antag; purified beta-galactosidase, luminescent Galacton Star, 15 min; inhibition, % at 5 µM; hit rate 1% among 2,400;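 active = replicate-average signal at least 3 plate SD below neutral wells, shown as high inhibition, flagging enzyme-inhibiting false positives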;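 note: higher means stronger loss of beta-gal luminescence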
Large screens that a line does not name were inactive (follow-up assays come after a bar, where shown).

c1ccc(C2OCCN2c2ccccc2)cc1 (centres undefined)	none (no result: APJ antag, APJ agonist)
COc1ccc(-c2nc(CS(=O)CC(=O)NC(C)CCc3ccccc3)c(C)o2)cc1OC (centres undefined)	none
O=C(c1ccc(NS(=O)(=O)/C=C/c2ccccc2)cc1)N1CCCCC1	none
COc1ccc(CCC(=O)N2CCN(S(=O)(=O)c3ccc(OC(F)(F)F)cc3)CC2)cc1	EBI2 antag 54 | EBI2 antag conf inactive | EBI2 ag inactive | bGal cs inactive
CCn1c(SCC(=O)NNC(=O)c2ccc(C)cc2)nnc1-c1ccco1	EBI2 antag 80 | EBI2 antag conf inactive | EBI2 ag inactive | bGal cs inactive
COc1ccc(N(CC(=O)Nc2cc(C)ccc2OC)S(=O)(=O)c2c(C)noc2C)cc1	EBI2 antag 42 | EBI2 antag conf inactive | EBI2 ag inactive | bGal cs inactive
C[C@@H]1CN([C@H](C)CO)C(=O)CCCn2nncc2CO[C@@H]1CN(C)S(=O)(=O)c1cccc(F)c1	EBI2 antag 56 (no result: APJ antag, CCR6 antag, APJ agonist) | EBI2 antag conf inactive | EBI2 ag inactive | bGal cs inactive
CC(=O)Nc1ccc(S(=O)(=O)N2CCC(C(=O)NCCc3c[nH]c4ccccc34)CC2)cc1	EBI2 antag 49 | EBI2 antag conf inactive | EBI2 ag inactive | bGal cs inactive
Cc1ccc(N/C=C(\C#N)c2ccc(OCCCF)cc2)cc1	EBI2 antag 81 | EBI2 antag conf 52 | EBI2 ag inactive | bGal cs inactive
CCCc1nc(SCC(=O)NNC(=O)c2ccc(OC)cc2)c2ccccc2n1	EBI2 antag 77 | EBI2 antag conf inactive | EBI2 ag inactive | bGal cs inactive
CC(C)Sc1nc2sc(-c3ccccc3)cc2c(=O)n1N	EBI2 antag 51 | EBI2 antag conf inactive | EBI2 ag inactive | bGal cs inactive
O=C(NNc1ncnc2ccccc12)c1cccc(Cl)c1	none
CCOC(=O)C1CCCN(C(=O)/C=C/c2ccc(Cl)cc2)C1 (centres undefined)	EBI2 antag 46 | EBI2 antag conf inactive | EBI2 ag inactive | bGal cs inactive
COc1ccc(NC(=O)C2CCC(CNS(=O)(=O)c3cccs3)CC2)cc1 (centres undefined)	EBI2 antag 47 | EBI2 antag conf inactive | EBI2 ag inactive | bGal cs inactive
O=C(Nc1cnn(Cc2ccc(Cl)c(Cl)c2)c1)C12CC3CC(CC(C3)C1)C2	EBI2 antag 42 | EBI2 antag conf inactive | EBI2 ag inactive | bGal cs inactive
CNC(=S)N1N=C(c2ccc(Br)cc2)CC1c1ccc(Br)cc1 (centres undefined)	EBI2 antag 80 | EBI2 antag conf 70 | EBI2 ag inactive | bGal cs inactive
O=C1CC(Nc2ccc3ccccc3c2)C(=O)N1Cc1ccccc1 (centres undefined)	EBI2 antag 63 | EBI2 antag conf inactive | EBI2 ag inactive | bGal cs inactive
O=C(Cn1nc(C(=O)O)c2ccccc2c1=O)c1c[nH]c2ccccc12	EBI2 antag 77 | EBI2 antag conf 69 | EBI2 ag inactive | bGal cs inactive
Cc1ccc(NC(=O)C2(C)CCN2Cc2csc3ccccc23)cc1 (centres undefined)	none (no result: APJ antag, CCR6 antag, APJ agonist)
CCOC(=O)c1c(NC(=O)C2C3C=CC(C3)C2C(=O)O)sc2c1CCC(C)C2 (centres undefined)	none
Cc1c(C(C)CCCO)oc(=O)c2c1Oc1c(C)c(C(C)C[C@H](C)O)oc(=O)c1C2 (some centres undefined)	none
COc1ccc(S(=O)(=O)n2cccc2)c(OC)c1	none
CC(C)c1ccc(C(C)NCCS(=O)(=O)c2ccc(Cl)cc2)cc1 (centres undefined)	EBI2 antag 72 | EBI2 antag conf inactive | EBI2 ag inactive | bGal cs inactive
CC(C)Nc1ncnc2c1ncn2[C@H]1CN(Cc2ccc(Cl)cc2)C[C@@H](CO)O1	EBI2 antag 74 (no result: APJ antag, CCR6 antag, APJ agonist) | EBI2 antag conf 88 | EBI2 ag inactive | bGal cs inactive
CCOC(=O)N=Nc1c(O)n(CC(=O)OC)c2ccccc12	none
COc1ccc(-c2csc(N(CC(C)C)C(=O)c3ccco3)n2)cc1	EBI2 antag 44 | EBI2 antag conf inactive | EBI2 ag inactive | bGal cs inactive
O=C1CC(c2ccc(F)cc2)CC2=C1C=Nc1ccccc1N2 (centres undefined)	EBI2 antag 81 | EBI2 antag conf inactive | EBI2 ag inactive | bGal cs inactive
N#Cc1ccc(OCC(=O)N2CCN(S(=O)(=O)c3cccc(Cl)c3)CC2)cc1	EBI2 antag 54 | EBI2 antag conf inactive | EBI2 ag inactive | bGal cs inactive
CCC(=O)c1ccc(OC(=O)Cc2ccc(OC)cc2)cc1	none
O=C(COc1ccc(Br)cc1)N1CCC(c2ccccc2)C1 (centres undefined)	EBI2 antag 87 | EBI2 antag conf 84 | EBI2 ag inactive | bGal cs inactive
Cc1cc(C)c(C#N)c(SCC(O)COc2ccc(Br)cc2)n1 (centres undefined)	EBI2 antag 65 | EBI2 antag conf inactive | EBI2 ag inactive | bGal cs inactive
CCn1c(SCC(=O)NNC(=O)c2ccc(OC)cc2)nnc1-c1ccco1	EBI2 antag 70 | EBI2 antag conf inactive | EBI2 ag inactive | bGal cs inactive
O=C(NCCc1c[nH]c2ccccc12)C1CCN(S(=O)(=O)c2ccccc2)CC1	none
COc1ccc(C=NNC(=O)CCCCC(=O)NN=Cc2ccc(OC)cc2)cc1	none (no result: APJ antag, APJ agonist)
CCCn1c(=O)c(C(=O)Nc2cccc(C)n2)c(O)c2ccccc21	none
CC1(C(=O)NCc2ccccc2Br)CCN1Cc1csc2ccccc12 (centres undefined)	EBI2 antag 61 (no result: APJ antag, CCR6 antag, APJ agonist) | EBI2 antag conf 51 | EBI2 ag inactive | bGal cs inactive
COc1ccccc1N1CCN(C(=O)c2oc3c(c2C)C(=O)CC(C)(C)C3)CC1	none
COc1ccc(OCCN2CCC(C(=O)NC(c3ccc(F)cc3)c3ccc4ccccc4n3)CC2)cc1 (centres undefined)	EBI2 antag 53 (no result: APJ antag, CCR6 antag, APJ agonist) | EBI2 antag conf inactive | EBI2 ag inactive | bGal cs inactive
C=CCN1C(=O)c2ccc(C(=O)N(CC(C)C)c3c(N)n(CCCC)c(=O)[nH]c3=O)cc2C1=O	none
CS(=O)(=O)c1ncc(Cl)c(C(=O)Nc2ccc(N3CCOCC3)cc2)n1	none
CC(/C=N/NC(=O)CNc1n[nH]c(=O)[nH]c1=O)c1ccccc1 (centres undefined)	none
O=C(O)CCc1nn2c3ccccc3n(Cc3ccccc3F)c2nc1=O	none
O=C(COc1ccc(Cl)cc1)N1CCN(S(=O)(=O)c2cc(F)ccc2F)CC1	EBI2 antag 87 (no result: APJ antag, CCR6 antag, APJ agonist) | EBI2 antag conf 68 | EBI2 ag inactive | bGal cs inactive
